This is an account of results in ChEMBL document CHEMBL1147686, “Non-peptide calcitonin gene-related peptide receptor antagonists from a benzodiazepinone lead” (Bioorg Med Chem Lett, 2006).

Data set [1] has as its target T1, Calcitonin-gene-related peptide receptor, CALCRL/RAMP1 (Homo sapiens, UniProt O60894+Q16602). As to the kind of experiment: Displacement of [125I]CGRP from human cloned CLR/RAMP1 receptor expressed in E10 cells. The class given is cell-based. (In general: Displacement assays read how much labelled ligand stays bound in the presence of the test substance.)
Data set [2] in a line: Oral bioavailability in rat. The format is ADME, organism-based. To be noted: in vivo.
Data set [3] in a line: Clearance in iv dosed rat. The format is ADME, organism-based. The note with it: in vivo. Summed up:
(§1)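 Rats received compound intravenously; plasma half-life and clearance derived from the iv profile.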

Data set [4] addresses T1, Calcitonin-gene-related peptide receptor, CALCRL/RAMP1. As to the kind of experiment: Antagonist activity at human cloned CLR/RAMP1 receptor expressed in E10 cells measured as inhibition of CGRP-mediated cAMP production. The class given is functional, cell-based. Summed up:
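Whole E10 cells stably expressing cloned human CLR/RAMP1; antagonist tested against CGRP-stimulated cAMP production, IC50 from inhibition of the cAMP response.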
On the technique in general: Changes in cAMP serve as a functional read-out for many G protein-coupled receptors.

Data set [5] in a line: Half life in iv dosed rat. The format is ADME, organism-based. The note with it: in vivo. Summed up:
as §1

Data set [6] can be described thus: Cmax in rat. The format is ADME, organism-based. The note with it: in vivo.
Data set [7] deals with Calcitonin-gene-related peptide receptor; CALCRL/RAMP1 (Rattus norvegicus) (UniProt Q63118+Q9JJ74). As to the kind of experiment: Displacement of [125I]CGRP from rat CLR/RAMP1 receptor at 100 uM. The class given is protein-complex assay.
The target in data set [8] is T1, Calcitonin-gene-related peptide receptor, CALCRL/RAMP1. As to the kind of experiment: Displacement of [125I]CGRP from human cloned CLR/RAMP1 receptor expressed in SK-N-MC cells at 100 uM. The format is cell-based.
For data set [9] the target is unchanged. As to the kind of experiment: Antagonist activity at human cloned CLR/RAMP1 receptor expressed in E10 cells measured as inhibition of CGRP-mediated cAMP production at 17 uM. The class given is functional, cell-based.

T1 sequence (O60894 whole entry): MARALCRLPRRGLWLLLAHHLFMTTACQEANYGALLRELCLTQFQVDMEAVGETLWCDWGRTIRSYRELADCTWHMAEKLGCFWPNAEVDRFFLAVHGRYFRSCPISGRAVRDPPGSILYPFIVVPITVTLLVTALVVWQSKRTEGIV
T1 sequence (Q16602 whole entry): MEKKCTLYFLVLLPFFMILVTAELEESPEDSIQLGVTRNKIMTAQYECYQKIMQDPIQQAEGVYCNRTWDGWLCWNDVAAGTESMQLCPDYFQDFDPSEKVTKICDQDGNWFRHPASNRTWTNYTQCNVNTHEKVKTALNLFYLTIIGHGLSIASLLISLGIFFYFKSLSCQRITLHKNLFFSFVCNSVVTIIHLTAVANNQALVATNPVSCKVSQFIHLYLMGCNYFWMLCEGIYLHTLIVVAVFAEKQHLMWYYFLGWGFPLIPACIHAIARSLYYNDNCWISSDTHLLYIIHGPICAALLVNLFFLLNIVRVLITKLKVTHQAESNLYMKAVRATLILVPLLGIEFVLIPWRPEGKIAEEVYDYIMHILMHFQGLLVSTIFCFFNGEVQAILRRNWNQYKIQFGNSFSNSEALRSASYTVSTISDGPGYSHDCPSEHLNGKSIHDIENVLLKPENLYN

`O=C(N[C@@H]1N=C(c2ccccc2)c2ccccc2N(CC(F)(F)F)C1=O)N1CCC(N2Cc3ccccc3NC2=O)CC1`: the Ki (as a rule, the dissociation constant of the complex between target and ligand, obtained from inhibition or displacement) in data set [1] is 0.044 µM. Further, the bioavailability (as a rule, the share of a dose that reaches the circulation, judged against a reference dose that is usually intravenous) in data set [2] amounted to 10%. Moreover, in [3], the clearance (as a rule, a measure of how efficiently the substance is removed, as volume per time) was 1.2 L/h/kg. Further, the IC50 – broadly, the concentration at which inhibition is half-maximal – in [4] is 0.038 µM. Moreover, the Kb was 0.077 µM in data set [4] and 0.0794 µM in data set [4] (read-out: pA2 (converted)). Besides, the half-life (commonly the time needed for the level to fall by half in the phase considered) in [5] was 1.7 h. Also, in [6], the Cmax (commonly the maximum level reached in the sampled fluid or tissue) stood at 0.24 µM. Also, the inhibition (usually the percentage by which the read-out fell short of the control) in data set [7] is 35%.
`O=C(N[C@@H]1N=C(c2ccccc2)c2ccccc2N(CC(F)(F)F)C1=O)N1CCC(N2CCc3ccccc3NC2=O)CC1`: in data set [1], the Ki was 0.061 µM. In addition, the IC50 in [4] is 0.043 µM.
The matching figures for `CN1C(=O)[C@H](NC(=O)N2CCC(N3Cc4ccccc4NC3=O)CC2)N=C(c2ccccc2)c2ccccc21`: 2.2 µM and 3.64 µM.
Take `O=C(N[C@@H]1N=C(c2ccccc2)c2ccccc2N(CC(F)(F)F)C1=O)N1CCC(n2c(=O)[nH]c3ccccc32)CC1`: the Ki in [1] is 2.37 µM. Moreover, the IC50 in [4] is 1.58 µM.
In the case of `CC(C)N1C(=O)C(NC(=O)N2CCC(N3Cc4ccccc4N(C)C3=O)CC2)N=C(c2ccccc2)c2ccccc21` (racemic), in data set [8], the inhibition was 33%.
Take `CN1C(=O)C(NC(=O)N2CCC(n3c(=O)[nH]c4ccccc43)CC2)N=C(c2ccccc2)c2ccccc21` (racemic): the Ki in data set [1] was greater than 13 µM.
As to `CN1C(=O)[C@@H](NC(=O)N2CCC(N3Cc4ccccc4NC3=O)CC2)N=C(c2ccccc2)c2ccccc21`, in data set [1], the Ki is 8.4 µM. Moreover, the IC50 in data set [4] is 4.45 µM.
In the case of `CCN1C(=O)[C@H](NC(=O)N2CCC(N3Cc4ccccc4NC3=O)CC2)N=C(c2ccccc2)c2ccccc21`, the Ki in data set [1] is 0.897 µM. In data set [4], the IC50 was 0.99 µM.
Regarding `CN1C(=O)[C@H](NC(=O)Nc2ccc3c(c2)CCC2(C3)NC(=O)NC2=O)N=C(c2ccccc2)c2ccccc21` (some centres not stated), in data set [9], the inhibition was 57%. Besides, in [1], the Ki was 4.25 µM.
On to `CC(C)N1C(=O)C(NC(=O)N2CCC(N3Cc4ccccc4NC3=O)CC2)N=C(c2ccccc2)c2ccccc21` (racemic), for which the Ki in [1] is 1.06 µM. The IC50 in [4] was 1.81 µM.
The matching figures for `O=C(N[C@H](Cc1cc(Br)c(O)c(Br)c1)C(=O)N1CCN(c2ccccc2)CC1)N1CCC(n2c(O)nc3ccccc32)CC1`: 0.083 µM and 0.075 µM.
